As usually defined, the Ki is the equilibrium dissociation constant of an inhibitor or competing ligand from its target.

For two molecules, Ki results are on record in PubChem BioAssay AID624083 (The Scripps Research Institute Molecular Screening Center, 2012).

This test concerns the target VIM-2 metallo-beta-lactamase (Pseudomonas aeruginosa). As to the kind of experiment: VIM-2 metallo-beta-lactamase inhibitors, Ki determination, late-stage follow-up, biochemical, absorbance, probe candidates and analogs (AID 624083). The conditions noted are these: recombinant VIM-2, nitrocefin hydrolysis absorbance 495 nm. Summed up:
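Assay system: VIM-2 enzyme; compound: inhibitor concentration series crossed with varied substrate; incubation: enzyme reaction at room temperature; detection: absorbance at 495 nm tracking nitrocefin turnover over time; evaluation: Ki from mixed-inhibition regression; replication: duplicates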

SMILES strings stand for the structures.

In the case of `CN1CCN(NC(=O)CN2C(=O)/C(=C/c3c(Cl)ccc(Cl)c3Cl)SC2=S)CC1`, the Ki is 183 nM.

With `CN1CCN(NC(=O)CN2C(=O)/C(=C/c3c(Cl)cccc3Cl)SC2=S)CC1`, the Ki was 1780 nM.
